Screening data as filed in PubChem.
This excerpt belongs to a sample that is enriched for hits.
Yeast lifespan up: compounds extending yeast replicative lifespan, primary screen, S. cerevisiae, OD615 | inhibition of the nicotinamide effect, % at 10 µM | S. cerevisiae growth with nicotinamide; deaD strain in restrictive glucose medium | actives 0.68% (n = 130,000);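 active means inhibition above a set limit, placed 3 SD over the median of all compounds, cut at about 26% in these data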
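Buffer or medium: CSMM-D glucose medium, restrictive; test system: modified budding yeast, DeaD strain; compound: single dose 10 µM compound, 0.25% DMSO; schedule: culture preincubation 4 h, compound exposure 48 h, both 30 °C; detection: optical density (absorbance) at 615 nm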
PostGolgi yeast: phenotypic screen on post-Golgi transport, primary screen; post-Golgi transport phenotypic cell assay; inhibition, % at 10 µM; actives 0.9% (n = 98,000);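 further: yeast cells grown in 1536-well plates; yeast grown about 18 h at 30C before absorbance read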
BB579 growth dn: growth inhibitors of yeast BB579 in restrictive medium, primary screen, yeast lifespan-shortening project, S. cerevisiae. actives 0.51% (n = 140,000). inhibition, % at 10 µM. OD615, 48 h;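 active means inhibition above a set limit, 3 SD over the mean compound inhibition, cut at about 44% in these data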
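Test system: S. cerevisiae DeaD strain BB579 yeast; Medium: restrictive CSMM-D medium; Compound: one dose, 10 µM compound with 0.25% DMSO; Incubation: 4 h cell preincubation, 48 h compound exposure, 30 °C humidified; Signal: OD at 615 nm; Benchmarks: amphotericin B at 10 µg/mL as positive control.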
PostGolgi ctrl: growth inhibition of yeast control strain, primary screen, counter-screen for post-Golgi transport modulator project; actives 5% (n = 98,000); inhibition, % at 10 µM; efflux-deficient yeast background strain, growth absorbance A615, 16 h; AID 738, 2007
Numbers stand for hits; – = inactive; · = no result given. Unless noted, no stated cut-off is given here; in the data, active means inhibition above about 30%; inactive means the rest.

SMILES	Yeast lifespan up	PostGolgi yeast	BB579 growth dn	PostGolgi ctrl
N#CCSc1nc2scc(-c3cccs3)c2c(=O)n1CCc1ccccc1	–	–	–	32
COc1ccc(OCCCn2c(=O)oc3ccccc32)cc1	·	·	–	·
COn1c(SC(C)C)nc2ccccc2c1=O	–	–	–	34
COc1cccc(-c2cc(C(F)(F)F)nc(-n3cc(Cl)cn3)n2)c1	–	–	–	–
CC(C)(C)C1=CC(=O)C(=O)C(C(C)(C)C)=C1	40	·	–	·
CCn1c(SCC(=O)Nc2nc(-c3ccc(C)cc3)cs2)nnc1-c1ccccc1O	–	69.3	–	75.9
CCOc1ccc(-c2nc(N)ncc2Oc2ccccc2Br)c(O)c1	–	–	–	55
NC(=O)c1ccsc1NC(=O)c1ccc(S(=O)(=O)N2CCCCC2)cc1	–	–	–	50.9
COc1ccc(-c2cc(C(=O)N3CC4(C)CC3CC(C)(C)C4)no2)cc1 (centres undefined)	–	–	–	34
CCOC(=O)c1c(/N=C/c2cc([N+](=O)[O-])ccc2O)sc(C)c1C	–	·	61.4	·
COc1ccc(NC(=O)N(CCCN(C)C)Cc2cc3cc(OC)ccc3[nH]c2=O)cc1	–	·	–	·
CC1Cc2nc(SCC(=O)NCc3ccco3)n(Cc3ccccc3)c(=O)c2S1 (centres undefined)	–	–	–	43.2
Cc1cccc(S(=O)(=O)NC(Cc2c[nH]c3ccccc23)C(=O)O)c1 (centres undefined)	–	·	–	·
C=CCSc1nnc(-c2sc(-c3ccccc3)nc2C)n1C	–	–	–	–
CC(=O)Oc1oc(-c2ccccc2)nc1C=Nc1ccccc1	46.0	–	–	–
CC1(C)C=C(c2ccc(C=O)s2)CC(C)(C)N1C=O	–	·	–	·
CCCCn1c2nc3ccccc3nc2c2c(=O)n(C(C)CC)cnc21 (centres undefined)	–	37	–	–
NC(=O)c1cc(Cc2ccccc2)sc1NC(=O)c1ccco1	–	–	–	45
Cc1c(N=Cc2c(O)n(C3CCCCC3)c(=O)[nH]c2=O)c(=O)n(-c2ccccc2)n1C	–	–	–	–
COC(=O)c1cc(OC)c(OC)cc1NC(=O)CN1CCCCC1	–	–	–	–
CN1CCN(c2ccc(Cl)cc2NC(=O)C2COc3ccccc3O2)CC1 (centres undefined)	–	–	–	30
O=C1c2ccccc2NC(c2c(Cl)cccc2Cl)N1Cc1ccccc1 (centres undefined)	–	65	–	42
O=[N+]([O-])c1cc(C(F)(F)F)ccc1NCCNC(=S)Nc1ccc(Cl)cc1	–	82	–	91
Cc1ccc(C(=O)N/C(=C\c2ccco2)C(=O)NCCCn2ccnc2)cc1C	–	–	–	–
O=C(Cc1ccccc1)Nc1cccc(N2C(=O)C=CC2=O)c1	–	·	–	·
SMILES	Yeast lifespan up	PostGolgi yeast	BB579 growth dn	PostGolgi ctrl
CC(C)NC1CS(=O)(=O)CC1O (centres undefined)	58	–	–	–
CC(C)C[C@H](NC(=O)OC(C)(C)C)C(=O)N1CCC(C(=O)N[C@@H](Cc2ccccc2)C(=O)O)CC1	–	–	–	–
Cc1ccc(S(=O)(=O)Nc2ccccc2/C=N/c2nc3ccccc3n2C)cc1	31	·	–	·
CN(CCO)c1c2c(nc3cc(-c4cccc(F)c4)nn13)CCCC2	–	–	–	47.1
CCCCc1c(C)c2cc(C)ccc2[nH]c1=O	–	–	–	33.5
CCc1ccc(CNC(=O)c2cc3c(C)nc4ccccc4c3o2)cc1	–	–	–	–
CCCC1C2C(=O)N(c3ccccc3OCC)C(=O)C2ON1c1ccccc1 (centres undefined)	–	–	–	–
Cc1cccc(/C(N)=N/OC(=O)CCc2ccccc2)c1	–	–	–	–
O=C(c1cn(-c2ccccc2)nc1-c1cccs1)N1CCN(c2ccccn2)CC1	–	–	–	54
COc1ccccc1-c1cc(C(=O)N2CCc3ccccc3C2)c2ccccc2n1	–	–	–	52
Cn1c(SCC(=O)N/N=C/c2ccc([N+](=O)[O-])s2)nnc1-c1ccc(Cl)cc1	–	·	99	·
Cc1ccc(NC(=O)c2cccc(S(=O)(=O)N(C)c3ccccc3)c2)cc1S(=O)(=O)N1CCOCC1	–	·	–	·
CC(=O)N1N=C(N)SC1c1cccc([N+](=O)[O-])c1 (centres undefined)	–	·	–	·
CCOC(=O)C1(N(CC)CC)Sc2cc(C)ccc2NC1=O (centres undefined)	–	–	–	–
CCN(CC)c1ccc(NC(=O)CN2C(=O)CSc3ncccc32)c(C)c1	–	–	–	–
COc1cccc(C(=O)O/N=C(\N)Cc2ccc(Cl)cc2)c1	–	·	100	·
CC1C/C(=C\c2cccnc2)C(=O)/C(=C/c2cccnc2)C1 (centres undefined)	70	·	–	·
N#Cc1c2n(c3c(=O)n(Cc4ccc(Cl)cc4)cnc13)CCCCC2	–	–	–	58
O=C1C=CC2C(c3ccc4c(c3)OCO4)CC1N2Cc1ccccc1 (centres undefined)	50	·	–	·
COc1ccccc1-c1cc(C(F)(F)F)nc(NCc2ccco2)n1	–	–	–	31
Cc1ccc(Nc2cc(C)nn2-c2nc(C)cc(=O)[nH]2)cc1	–	94	100	100
Cc1c(NC(=O)CSc2nnc(C(C)Oc3ccc(Cl)cc3)n2-c2ccccc2)c(=O)n(-c2ccccc2)n1C (centres undefined)	–	–	–	31.7
CCC(=O)N1c2ccc(C)cc2C2=NNC(=S)NC21O (centres undefined)	–	–	–	–
CCOc1cc(C)nc(NCCc2ccc(OC)c(OC)c2)n1	–	–	–	–
Cn1c(=O)c(Cc2ccccc2)c(O)c2ccccc21	–	–	–	49
SMILES	Yeast lifespan up	PostGolgi yeast	BB579 growth dn	PostGolgi ctrl
COCCN1CSC(=S)N(Cc2ccco2)C1	–	–	59.5	–
CON1C(=O)C(=O)N(OC)C(C)(C)C1(C)C	–	·	–	·
CCOC(=O)c1sc2ccc(S(=O)(=O)N3CCOCC3)cc2c1N	–	–	–	–
Oc1c(CN2CCCCC2)cc(Br)c2cccnc12	–	–	98	–
O=C1SC(SC(=Nc2ccccc2)Nc2ccccc2)C(=O)N1c1ccccc1 (centres undefined)	33.7	·	–	·
Cc1ccc(C)c(NC(=O)c2sc(Cl)nc2-c2ccccc2)c1	–	–	–	–
CCOC(=O)CCCNC(=O)COC(=O)c1ccc(O)cc1	–	–	–	–
NS(=O)(=O)c1ccc(NC(=O)c2ccccc2C(=O)N2CCCCC2)cc1	–	–	–	–
O=C(OCC(=O)c1c[nH]c2ccccc12)c1cc2ccccc2cc1O	–	·	–	·
O=C(CN1CCN(C(=O)N2CCCCC2)CC1)Nc1ccc(F)cc1	–	–	–	–
COC(=O)c1cc(NC(=O)Cn2c(=O)cnc3ccccc32)cc(C(=O)OC)c1	–	–	–	–
Cc1cccc(NC(=O)/C=C/c2ccc([N+](=O)[O-])s2)c1	–	·	–	·
CC(C)c1nn2c(=O)cc(O)nc2s1	–	·	–	·
